Reference: ChEMBL document CHEMBL3244010, “Isolation, synthesis, and biological activity of five metabolites of danazol” (J Med Chem, 1977)
The source made the active and inactive calls. No cut-off for these calls is given here.

Experiments:
Rattus norvegicus [1] = assay: Inhibition of pituitary gonadotropin activity in rat assessed as decrease of seminal vesicles weight at 100 mg/kg, po for 14 days; assay type: functional, organism-based; design: dose 100 mg/kg; details: Pituitary gland
Outline: (§1)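 Mature male rats were dosed orally at 100 mg/kg in ethanol-oil vehicle for 14 days. Ventral prostate, seminal vesicle and testicular weights were then compared against controls for significance.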

Rattus norvegicus [2] = assay: Inhibition of pituitary gonadotropin activity in rat assessed as decrease of testicular weight at 100 mg/kg, po for 14 days; assay type: functional, organism-based; design: dose 100 mg/kg; details: Pituitary gland; outline: as §1
Rattus norvegicus [3] = assay: Inhibition of pituitary gonadotropin activity in rat assessed as decrease of ventral prostate weight at 100 mg/kg, po for 14 days; assay type: functional, organism-based; design: dose 100 mg/kg; details: Pituitary gland; outline: as §1
Homo sapiens [4] = assay: Drug metabolism in human assessed as metabolite level treated with 800 mg, po of danazol in urine after 24 hrs by TLC analysis; assay type: ADME, organism-based; details: in vivo
Outline: (§2)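 Urine was collected from one subject given 800 mg/day orally for 7 days. Metabolites were isolated from the urine, purified in separate chromatographic systems, and identified against synthetic reference material by UV spectra in methanol and by mass spectra.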

Rattus norvegicus [5] = assay: Inhibition of pituitary gonadotropin activity in rat assessed as decrease of number of vaginal estrous days at 50 mg/kg, sc for 14 days; details: Pituitary gland
Rattus norvegicus [6] = assay: Inhibition of pituitary gonadotropin activity in rat assessed as decrease of ovarian weight at 50 mg/kg, sc for 14 days; details: Pituitary gland
Rattus norvegicus [7] = assay: Inhibition of pituitary gonadotropin activity in rat assessed as decrease of number of vaginal estrous days at 25 mg/kg, sc for 14 days; details: Pituitary gland
Rattus norvegicus [8] = assay: Inhibition of pituitary gonadotropin activity in rat assessed as decrease of ovarian weight at 25 mg/kg, sc for 14 days; details: Pituitary gland
[9] = Drug metabolism in rhesus monkey assessed as metabolite level in urine treated with at 50 mg/kg, po bid of danazol after 24 hrs by TLC analysis; assay type: ADME, organism-based, Macaca mulatta; design: dose 50 mg/kg, route oral; details: in vivo
Homo sapiens [10] = assay: Drug metabolism in human assessed as 17-hydroxy-2-(hydroxymethyl)-17alpha-pregna-1,4-dien-20-yn-3-one level in urine at 800 mg, po after 24 hrs by TLC analysis; assay type: ADME, organism-based; details: in vivo; outline: as §2
Rattus norvegicus [11] = assay: Inhibition of pituitary gonadotropin activity in rat assessed as decrease of ovarian weight at 20 mg/kg, sc for 14 days; details: Pituitary gland
Homo sapiens [12] = assay: Drug metabolism in human assessed as 6beta,17-dihydroxy-2alpha-(hydroxymethyl)-17alpha-pregn-4-en-20-yn-3-one level in urine at 800 mg, po after 24 hrs by TLC analysis; assay type: ADME, organism-based; details: in vivo; outline: as §2
Rattus norvegicus [13] = assay: Inhibition of pituitary gonadotropin activity in rat assessed as decrease of number of vaginal estrous days at 20 mg/kg, sc for 14 days; details: Pituitary gland
Homo sapiens [14] = assay: Drug metabolism in human assessed as 17-hydroxy-2alpha-(hydroxymethyl)-17apregn-4-en-20-yn-3-one level in urine at 800 mg, po after 24 hrs by TLC analysis; assay type: ADME, organism-based; details: in vivo; outline: as §2
[15] = Drug metabolism in rhesus monkey assessed as 17-hydroxy-17alpha-pregn-4-en-20-yn-3-one level in urine at 50 mg/kg, po bid after 24 hrs by TLC analysis; assay type: ADME, organism-based, Macaca mulatta; design: dose 50 mg/kg, route oral; details: in vivo
Homo sapiens [16] = assay: Drug metabolism in human assessed as 6beta,17-dihydroxy-2-(hydroxymethyl)-17alpha-pregna-1,4-dien-20-yn-3-one level in urine at 800 mg, po after 24 hrs by TLC analysis; assay type: ADME, organism-based; details: in vivo; outline: as §2

SMILES | inhibition (Rattus norvegicus [1]) | inhibition (Rattus norvegicus [2]) | inhibition (Rattus norvegicus [3]) | Drug metabolism (Homo sapiens [4]) | inhibition (Rattus norvegicus [5]) | inhibition (Rattus norvegicus [6]) | inhibition (Rattus norvegicus [7]) | inhibition (Rattus norvegicus [8]) | Drug metabolism [9] | Drug metabolism (Homo sapiens [10]) | inhibition (Rattus norvegicus [11]) | Drug metabolism (Homo sapiens [12]) | inhibition (Rattus norvegicus [13]) | Drug metabolism (Homo sapiens [14]) | Drug metabolism [15] | Drug metabolism (Homo sapiens [16])
C#C[C@]1(O)CC[C@H]2[C@@H]3C[C@@H](O)C4=CC(=O)[C@H](CO)C[C@]4(C)[C@H]3CC[C@@]21C | inactive | inactive | inactive | metabolite_detected | inactive | inactive | – | – | – | – | – | – | – | – | – | –
C#C[C@]1(O)CC[C@H]2[C@@H]3C[C@@H](O)C4=CC(=O)C(CO)=C[C@]4(C)[C@H]3CC[C@@]21C | inactive | inactive | inactive | metabolite_detected | inactive | inactive | – | – | – | – | – | – | – | – | – | –
C#C[C@]1(O)CC[C@H]2[C@@H]3CCC4=CC(=O)C(CO)=C[C@]4(C)[C@H]3CC[C@@]21C | inactive | inactive | inactive | metabolite_detected | – | – | inactive | inactive | – | – | – | – | – | – | – | –
C#C[C@]1(O)CC[C@H]2[C@@H]3CCC4=CC(=O)[C@H](CO)C[C@]4(C)[C@H]3CC[C@@]21C | inactive | inactive | inactive | metabolite_detected | inactive | inactive | – | – | – | – | – | – | – | – | – | –
C#C[C@]1(O)CC[C@H]2[C@@H]3CCC4=CC(=O)CC[C@]4(C)[C@H]3CC[C@@]21C [ETHISTERONE] | inactive | inactive | inactive | – | – | – | inactive | inactive | metabolite_detected | – | – | – | – | – | – | –
C#C[C@]1(O)CC[C@H]2[C@@H]3CCC4=Cc5oncc5C[C@]4(C)[C@H]3CC[C@@]21C [DANAZOL] | Active | Active | Active | – | – | – | – | – | – | metabolite_detected | Active | metabolite_detected | Active | metabolite_detected | metabolite_detected | metabolite_detected
